Measured values published in ChEMBL document CHEMBL4393723, “Caffeic acid phenethyl ester (CAPE)-derivatives act as selective inhibitors of acetylcholinesterase” (Eur J Med Chem, 2019).

What was measured:
SW-1736 = assay: Cytotoxicity against human SW1736 cells measured after 96 hrs by SRB assay; type: cell-based; details: for EC50: Homo sapiens, SW-1736, 96 h; for Activity: human, sw-1736, 96 h
Method in brief: (§1)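 Cells seeded on day 0 and exposed from 24 h to at least six concentrations (1, 3, 7, 12, 20, 30 µM), with final DMSO/DMF at most 0.5%. After 96 h treatment, fixed in 10% TCA for 24 h at 4 °C and stained about 20 min with 0.4% SRB in 1% acetic acid. Bound dye dissolved in 10 mM Tris base, read at 570 nm. EC50 from 4-parameter Hill fit (top 100, bottom 0), three independent experiments in triplicate.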

MCF7 = assay: Cytotoxicity against human MCF7 cells measured after 96 hrs by SRB assay; type: cell-based; details: for EC50: Homo sapiens, MCF7, 96 h; for Activity: human, mcf7, 96 h; method in brief: as §1
HT-29 = assay: Cytotoxicity against human HT-29 cells measured after 96 hrs by SRB assay; type: cell-based; details: for EC50: Homo sapiens, HT-29, 96 h; for Activity: human, ht-29, 96 h; method in brief: as §1
A2780 = assay: Cytotoxicity against human A2780 cells measured after 96 hrs by SRB assay; type: cell-based; details: for EC50: Homo sapiens, A2780, 96 h; for Activity: human, a2780, 96 h; method in brief: as §1
FaDu = assay: Cytotoxicity against human FADU cells measured after 96 hrs by SRB assay; type: cell-based; details: for EC50: Homo sapiens, FaDu; for Activity: human, fadu; method in brief: as §1
NIH3T3 = assay: Cytotoxicity against mouse NIH/3T3 cells measured after 96 hrs by SRB assay; type: cell-based; details: for EC50: Mus musculus, NIH3T3, 96 h; for Activity: mouse, nih3t3, 96 h; method in brief: as §1
[1] = Solubility of the compound; type: physicochemical
Acetylcholinesterase [2] = molecular target: T1, Acetylcholinesterase (Electrophorus electricus, UniProt O42275); assay: Mixed inhibition of electric eel AChE using acetylcholine iodide as substrate preincubated for 20 mins followed by substrate addition and measured every minute for 30 mins by Lineweaver-Burk plot analysis
T1 sequence (O42275 whole entry): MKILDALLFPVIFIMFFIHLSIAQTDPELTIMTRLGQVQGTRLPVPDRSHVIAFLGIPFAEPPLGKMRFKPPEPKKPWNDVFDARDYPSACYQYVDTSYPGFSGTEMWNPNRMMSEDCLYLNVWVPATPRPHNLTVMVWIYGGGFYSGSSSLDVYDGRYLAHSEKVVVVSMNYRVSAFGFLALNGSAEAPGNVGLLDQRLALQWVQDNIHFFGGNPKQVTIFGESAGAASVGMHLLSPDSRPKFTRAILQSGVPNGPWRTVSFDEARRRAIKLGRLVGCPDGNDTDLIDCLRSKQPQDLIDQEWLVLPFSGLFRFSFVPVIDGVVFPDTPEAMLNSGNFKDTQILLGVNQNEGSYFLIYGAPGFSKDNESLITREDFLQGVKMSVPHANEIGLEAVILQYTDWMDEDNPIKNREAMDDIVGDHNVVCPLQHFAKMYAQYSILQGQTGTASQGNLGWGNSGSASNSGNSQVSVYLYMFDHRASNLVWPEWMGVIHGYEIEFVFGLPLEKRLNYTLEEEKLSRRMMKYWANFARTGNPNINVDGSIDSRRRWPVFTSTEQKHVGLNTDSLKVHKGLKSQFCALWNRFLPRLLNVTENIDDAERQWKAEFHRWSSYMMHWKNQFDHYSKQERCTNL

Acetylcholinesterase [3] = molecular target: T1, Acetylcholinesterase; assay: Mixed inhibition of electric eel AChE using butyrylcholine iodide as substrate preincubated for 20 mins followed by substrate addition and measured every minute for 30 mins Dixon/Cornish-Bowden plot analysis

O=C(/C=C/c1ccc(O)c(O)c1)OCCc1ccccc1 [CAFFEIC ACID PHENETHYL ESTER]
EC50 (SW-1736): 4.7 µM | EC50 (MCF7): 12.1 µM | EC50 (HT-29): > 30 µM | EC50 (A2780): 3.5 µM | EC50 (FaDu): 12.1 µM | EC50 (NIH3T3): 21.4 µM

O=C(/C=C/c1ccc(OCc2ccccc2)c(OCc2ccccc2)c1)OCCc1cccc(OC(=O)/C=C/c2ccc(OCc3ccccc3)c(OCc3ccccc3)c2)c1
solubility [1]: Insoluble

COc1cc(/C=C/C(=O)OCCc2ccccc2)cc(OC)c1OCCc1ccccc1
Activity (SW-1736): Non-Toxic | Ki (Acetylcholinesterase [2]): 1.97 µM | Activity (MCF7): Non-Toxic | Activity (HT-29): Non-Toxic | Activity (A2780): Non-Toxic | Activity (FaDu): Non-Toxic | Activity (NIH3T3): Non-Toxic | Ki (Acetylcholinesterase [3]): 2.44 µM

COc1ccc(/C=C/C(=O)OCCc2ccccc2)cc1OC
EC50 (SW-1736): 16.7 µM | EC50 (MCF7): 16.2 µM | EC50 (HT-29): 16.7 µM | EC50 (A2780): 17 µM | EC50 (FaDu): 17.2 µM | EC50 (NIH3T3): 17.7 µM

COc1ccc(/C=C/C(=O)OCCc2ccccc2)c(OC)c1
Ki (Acetylcholinesterase [2]): 11.9 µM | Ki (Acetylcholinesterase [3]): 34.8 µM

O=C(/C=C/c1cccc(Cl)c1)OCCc1ccccc1
Ki (Acetylcholinesterase [2]): 14.2 µM | Ki (Acetylcholinesterase [3]): 56.6 µM

O=C(/C=C/c1ccc(OCc2ccccc2)c(OCc2ccccc2)c1)OCCc1ccccc1OC(=O)/C=C/c1ccc(OCc2ccccc2)c(OCc2ccccc2)c1
solubility [1]: Insoluble

O=C(/C=C/c1ccc(OCc2ccccc2)c(OCc2ccccc2)c1)OCCc1ccccc1O
Ki (Acetylcholinesterase [2]): 8.55 µM | Ki (Acetylcholinesterase [3]): 12.1 µM

O=C(/C=C/c1ccc(OCc2ccccc2)c(OCc2ccccc2)c1)OCCc1ccc(OC(=O)/C=C/c2ccc(OCc3ccccc3)c(OCc3ccccc3)c2)cc1
solubility [1]: Insoluble

O=C(/C=C/c1ccc(OCc2ccccc2)c(OCc2ccccc2)c1)OCCc1ccc(OC(=O)/C=C/c2ccc(OCc3ccccc3)c(OCc3ccccc3)c2)c(OC(=O)/C=C/c2ccc(OCc3ccccc3)c(OCc3ccccc3)c2)c1
Activity (SW-1736): Non-Toxic | Ki (Acetylcholinesterase [2]): 0.72 µM | Activity (MCF7): Non-Toxic | Activity (HT-29): Non-Toxic | Activity (A2780): Non-Toxic | Activity (FaDu): Non-Toxic | Activity (NIH3T3): Non-Toxic | Ki (Acetylcholinesterase [3]): 1.8 µM

O=C(/C=C/c1cccc(Br)c1)OCCc1ccccc1
Ki (Acetylcholinesterase [2]): 8.82 µM | Ki (Acetylcholinesterase [3]): 30.9 µM
